Assays:
[1] = tested on: ALK tyrosine kinase receptor (Homo sapiens), Q9UM73 [L1196M]; experiment: Binding affinity to wild-type human partial length ALK L1196M mutant (I1088 to E1409 residues) expressed in mammalian expression system assessed as residual binding level at 1 uM by Kinomescan method relative to control
In short: (§1)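 Single-concentration KINOMEscan (DiscoverX) binding screen at 1 μM against a panel of 468 purified kinases and mutants. The read-out is binding relative to control.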

[2] = target: Bone morphogenetic protein receptor type-1B (Homo sapiens) (UniProt O00238); experiment: Binding affinity to wild-type human partial length BMPR1B (D178 to L502 residues) expressed in mammalian expression system assessed as residual binding level at 1 uM by Kinomescan method relative to control; in short: as §1
[3] = target: Cyclin-dependent kinase-like 1 (Homo sapiens) (UniProt Q00532); experiment: Binding affinity to wild-type human full length CDKL1 (M1 to I358 residues) expressed in mammalian expression system assessed as residual binding level at 1 uM by Kinomescan method relative to control
In short: (§2)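 Single-concentration (1 μM) competition-binding screen run by KINOMEscan against a panel of 468 purified kinases and mutants. The read-out is the relative binding activity of the test compound to each kinase.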

[4] = tested on: Epidermal growth factor receptor (Homo sapiens), P00533 [G719S]; experiment: Binding affinity to human partial length EGFR G719S mutant (R669 to V1011 residues) expressed in bacterial expression system assessed as residual binding level at 1 uM by Kinomescan method relative to control
In short: (§3)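 Kinome-wide single-concentration binding screen (KINOMEscan) at 1 μM against a panel of 468 purified kinases and mutants. Read-out is relative binding of each kinase compared with control. Selectivity across the panel was summarised as an S(10) score.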

[5] = tested on: Epidermal growth factor receptor (Homo sapiens), P00533 [UNDEFINED MUTATION]; experiment: Binding affinity to human partial length EGFR L747-S752del/P753S mutant expressed in bacterial expression system assessed as residual binding level at 1 uM by Kinomescan method relative to control; in short: as §3
[6] = target: Ephrin type-A receptor 8 (Homo sapiens) (UniProt P29322); experiment: Binding affinity to wild-type human partial length EPHA8 (Q608 to C920 residues) expressed in bacterial expression system assessed as residual binding level at 1 uM by Kinomescan method relative to control
In short: (§4)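 Kinome-wide competition binding screen against a panel of 468 purified kinases/mutants, with the test compound at a single concentration of 1 μM. Read-out is the relative binding activity of each kinase in the presence of compound.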

[7] = target: Tyrosine-protein kinase FRK (Homo sapiens) (UniProt P42685); experiment: Binding affinity to wild-type human partial length FRK (A215 to F503 residues) expressed in bacterial expression system assessed as residual binding level at 1 uM by Kinomescan method relative to control; in short: as §4
[8] = target: Inhibitor of nuclear factor kappa-B kinase subunit epsilon (Homo sapiens) (UniProt Q14164); experiment: Binding affinity to wild-type human full length IKK-epsilon (M1 to V716 residues) expressed in mammalian expression system assessed as residual binding level at 1 uM by Kinomescan method relative to control; in short: as §2
[9] = tested on: Leucine-rich repeat serine/threonine-protein kinase 2 (Homo sapiens), Q5S007 [G2019S]; experiment: Binding affinity to human partial length LRRK2 G2019S mutant (H970 to E2527 residues) expressed in mammalian expression system assessed as residual binding level at 1 uM by Kinomescan method relative to control; in short: as §3
[10] = target: Leukocyte tyrosine kinase receptor (Homo sapiens) (UniProt P29376); experiment: Binding affinity to wild-type human partial length LTK (P422 to S744 residues) expressed in bacterial expression system assessed as residual binding level at 1 uM by Kinomescan method relative to control; in short: as §4
[11] = target: Mitogen-activated protein kinase kinase kinase 3 (Homo sapiens) (UniProt Q99759); experiment: Binding affinity to wild-type human partial length MAP3K3 (E320 to Y626 residues) expressed in mammalian expression system assessed as residual binding level at 1 uM by Kinomescan method relative to control
[12] = target: Mitogen-activated protein kinase kinase kinase kinase 3 (Homo sapiens) (UniProt Q8IVH8); experiment: Binding affinity to wild-type human partial length MAP4K3 (M1 to D301 residues) expressed in bacterial expression system assessed as residual binding level at 1 uM by Kinomescan method relative to control
[13] = target: Serine/threonine-protein kinase MRCK beta (Homo sapiens) (UniProt Q9Y5S2); experiment: Binding affinity to wild-type human partial length MRCKB (L56 to S417 residues) expressed in bacterial expression system assessed as residual binding level at 1 uM by Kinomescan method relative to control
[14] = target: Serine/threonine-protein kinase PAK 4 (Homo sapiens) (UniProt O96013); experiment: Binding affinity to wild-type human partial length PAK4 (Q144 to R438 residues) expressed in bacterial expression system assessed as residual binding level at 1 uM by Kinomescan method relative to control
[15] = target: Calcium-dependent protein kinase 1 (Plasmodium falciparum) (UniProt P62344); experiment: Binding affinity to wild-type Plasmodium falciparum 3D7 full length CDPK1 (M1 to S524 residues) expressed in mammalian expression system assessed as residual binding level at 1 uM by Kinomescan method relative to control
In short: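 KINOMEscan competition binding against 468 purified kinases/mutants, test compound at 1 µM; residual binding relative to control.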

[16] = target: Phosphorylase b kinase gamma catalytic chain, liver/testis isoform (Homo sapiens) (UniProt P15735); experiment: Binding affinity to wild-type human partial length PHKG2 (M1 to W300 residues) expressed in bacterial expression system assessed as residual binding level at 1 uM by Kinomescan method relative to control
In short: (§5)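 KINOMEscan competition binding against a panel of 468 purified kinases/mutants, compound tested at 1 μM; readout is relative binding activity versus control.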

[17] = target: Serine/threonine-protein kinase PLK2 (Homo sapiens) (UniProt Q9NYY3); experiment: Binding affinity to wild-type human partial length PLK2 (H58 to F354 residues) expressed in mammalian expression system assessed as residual binding level at 1 uM by Kinomescan method relative to control; in short: as §5
[18] = target: Protein-tyrosine kinase 2-beta (Homo sapiens) (UniProt Q14289); experiment: Binding affinity to wild-type human full length PYK2 (M1 to E967 residues) expressed in bacterial expression system assessed as residual binding level at 1 uM by Kinomescan method relative to control; in short: as §1
[19] = target: Ribosomal protein S6 kinase beta-1 (Homo sapiens) (UniProt P23443); experiment: Binding affinity to wild-type human partial length S6K1 (M1 to S421 residues) expressed in mammalian expression system assessed as residual binding level at 1 uM by Kinomescan method relative to control
[20] = target: Serine/threonine-protein kinase tousled-like 1 (Homo sapiens) (UniProt Q9UKI8); experiment: Binding affinity to wild-type human partial length TLK1 (K447 to A754 residues) expressed in bacterial expression system assessed as residual binding level at 1 uM by Kinomescan method relative to control
[21] = target: Tyrosine-protein kinase receptor TYRO3 (Homo sapiens) (UniProt Q06418); experiment: Binding affinity to wild-type human partial length TYRO3 (S497 to T814 residues) expressed in bacterial expression system assessed as residual binding level at 1 uM by Kinomescan method relative to control
Chain of Tyrosine-protein kinase receptor TYRO3 (Homo sapiens) (Q06418 whole entry, the tested form may be a part): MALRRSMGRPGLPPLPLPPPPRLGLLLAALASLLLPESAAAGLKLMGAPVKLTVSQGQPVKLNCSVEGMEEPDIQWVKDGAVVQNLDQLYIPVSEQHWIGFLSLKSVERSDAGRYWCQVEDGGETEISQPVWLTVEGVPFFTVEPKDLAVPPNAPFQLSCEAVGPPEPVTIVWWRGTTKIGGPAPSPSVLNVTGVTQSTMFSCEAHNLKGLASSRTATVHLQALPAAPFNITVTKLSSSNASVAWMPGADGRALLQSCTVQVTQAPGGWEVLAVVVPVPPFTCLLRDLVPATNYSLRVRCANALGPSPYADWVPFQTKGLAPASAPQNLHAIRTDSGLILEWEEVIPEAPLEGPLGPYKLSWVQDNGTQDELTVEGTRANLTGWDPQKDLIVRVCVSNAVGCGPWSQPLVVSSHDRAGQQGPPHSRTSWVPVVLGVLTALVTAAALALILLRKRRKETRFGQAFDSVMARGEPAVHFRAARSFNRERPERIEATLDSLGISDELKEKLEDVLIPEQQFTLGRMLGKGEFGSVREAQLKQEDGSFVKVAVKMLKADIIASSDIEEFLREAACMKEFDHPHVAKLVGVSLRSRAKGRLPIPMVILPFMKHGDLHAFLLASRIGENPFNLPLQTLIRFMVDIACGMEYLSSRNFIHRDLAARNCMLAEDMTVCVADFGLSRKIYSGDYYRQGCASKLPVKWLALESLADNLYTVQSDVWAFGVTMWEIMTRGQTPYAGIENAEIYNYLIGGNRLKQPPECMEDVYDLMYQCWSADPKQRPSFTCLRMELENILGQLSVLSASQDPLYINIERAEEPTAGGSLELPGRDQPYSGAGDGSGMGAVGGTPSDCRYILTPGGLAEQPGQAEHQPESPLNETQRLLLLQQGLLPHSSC

Chain of Calcium-dependent protein kinase 1 (Plasmodium falciparum) (P62344 2-524 limits assumed): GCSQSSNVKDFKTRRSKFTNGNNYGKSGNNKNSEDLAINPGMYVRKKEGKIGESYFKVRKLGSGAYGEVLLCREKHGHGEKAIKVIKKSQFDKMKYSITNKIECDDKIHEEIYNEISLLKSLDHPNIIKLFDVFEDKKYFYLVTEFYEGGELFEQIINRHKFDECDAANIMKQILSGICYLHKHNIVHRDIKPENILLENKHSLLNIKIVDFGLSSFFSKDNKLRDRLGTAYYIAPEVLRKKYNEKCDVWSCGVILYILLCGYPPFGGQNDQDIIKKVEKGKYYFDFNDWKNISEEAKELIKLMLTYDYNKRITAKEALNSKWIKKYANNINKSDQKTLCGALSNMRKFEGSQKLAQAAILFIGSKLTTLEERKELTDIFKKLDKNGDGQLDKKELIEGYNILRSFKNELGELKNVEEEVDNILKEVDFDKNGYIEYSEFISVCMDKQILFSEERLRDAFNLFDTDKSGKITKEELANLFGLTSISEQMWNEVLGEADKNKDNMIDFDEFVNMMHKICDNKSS
Chain of Protein-tyrosine kinase 2-beta (Homo sapiens) (Q14289 whole entry, looked up, the tested form may be a part): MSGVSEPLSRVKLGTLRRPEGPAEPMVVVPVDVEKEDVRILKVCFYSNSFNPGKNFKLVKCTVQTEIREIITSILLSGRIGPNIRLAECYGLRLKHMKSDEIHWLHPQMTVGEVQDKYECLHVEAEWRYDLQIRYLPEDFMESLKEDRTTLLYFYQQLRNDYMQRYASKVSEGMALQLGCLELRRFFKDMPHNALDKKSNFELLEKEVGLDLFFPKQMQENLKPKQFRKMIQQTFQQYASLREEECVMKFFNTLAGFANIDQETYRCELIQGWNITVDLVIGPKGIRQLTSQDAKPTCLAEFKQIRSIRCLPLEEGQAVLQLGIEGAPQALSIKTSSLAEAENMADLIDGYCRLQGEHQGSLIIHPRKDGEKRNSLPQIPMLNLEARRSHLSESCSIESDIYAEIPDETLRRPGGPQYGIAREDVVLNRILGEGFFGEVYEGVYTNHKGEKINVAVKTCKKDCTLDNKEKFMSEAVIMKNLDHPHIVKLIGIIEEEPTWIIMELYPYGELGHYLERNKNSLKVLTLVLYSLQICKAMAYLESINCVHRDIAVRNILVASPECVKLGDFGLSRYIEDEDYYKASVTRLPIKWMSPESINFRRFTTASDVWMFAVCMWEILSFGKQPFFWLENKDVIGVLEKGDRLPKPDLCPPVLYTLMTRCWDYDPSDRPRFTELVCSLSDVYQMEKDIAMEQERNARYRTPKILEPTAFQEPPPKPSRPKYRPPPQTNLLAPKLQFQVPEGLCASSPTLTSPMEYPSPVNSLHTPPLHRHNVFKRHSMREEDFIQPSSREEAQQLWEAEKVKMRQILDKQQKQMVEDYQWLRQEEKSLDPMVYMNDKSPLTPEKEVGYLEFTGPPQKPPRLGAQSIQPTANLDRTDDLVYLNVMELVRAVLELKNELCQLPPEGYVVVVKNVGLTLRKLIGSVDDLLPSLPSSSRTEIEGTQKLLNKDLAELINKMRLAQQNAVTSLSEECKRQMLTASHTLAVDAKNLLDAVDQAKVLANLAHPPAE
Chain of Mitogen-activated protein kinase kinase kinase kinase 3 (Homo sapiens) (Q8IVH8 whole entry, the tested form may be a part): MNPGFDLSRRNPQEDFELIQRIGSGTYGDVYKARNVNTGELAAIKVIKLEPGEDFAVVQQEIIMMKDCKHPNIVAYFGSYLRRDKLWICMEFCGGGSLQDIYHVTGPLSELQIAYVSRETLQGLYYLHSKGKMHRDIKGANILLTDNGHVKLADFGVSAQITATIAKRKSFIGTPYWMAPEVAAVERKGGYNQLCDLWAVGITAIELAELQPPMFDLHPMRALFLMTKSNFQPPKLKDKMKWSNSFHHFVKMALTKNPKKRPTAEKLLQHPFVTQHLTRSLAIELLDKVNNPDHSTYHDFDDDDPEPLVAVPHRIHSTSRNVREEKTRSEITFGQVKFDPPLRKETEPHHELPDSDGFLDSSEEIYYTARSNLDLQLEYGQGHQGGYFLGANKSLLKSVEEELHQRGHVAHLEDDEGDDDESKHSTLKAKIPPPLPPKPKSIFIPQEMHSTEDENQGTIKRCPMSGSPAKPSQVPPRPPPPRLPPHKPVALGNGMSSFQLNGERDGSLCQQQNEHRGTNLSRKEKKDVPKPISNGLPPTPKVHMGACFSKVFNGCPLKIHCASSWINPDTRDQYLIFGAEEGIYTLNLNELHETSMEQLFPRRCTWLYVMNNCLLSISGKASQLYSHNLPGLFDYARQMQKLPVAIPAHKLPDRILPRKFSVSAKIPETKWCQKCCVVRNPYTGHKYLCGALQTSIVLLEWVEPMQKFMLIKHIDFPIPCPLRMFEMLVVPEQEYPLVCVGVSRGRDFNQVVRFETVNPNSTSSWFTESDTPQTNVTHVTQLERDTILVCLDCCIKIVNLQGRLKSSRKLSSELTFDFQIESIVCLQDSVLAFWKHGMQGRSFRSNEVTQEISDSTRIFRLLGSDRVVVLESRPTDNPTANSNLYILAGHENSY
Chain of Tyrosine-protein kinase FRK (Homo sapiens) (P42685 whole entry, the tested form may be a part): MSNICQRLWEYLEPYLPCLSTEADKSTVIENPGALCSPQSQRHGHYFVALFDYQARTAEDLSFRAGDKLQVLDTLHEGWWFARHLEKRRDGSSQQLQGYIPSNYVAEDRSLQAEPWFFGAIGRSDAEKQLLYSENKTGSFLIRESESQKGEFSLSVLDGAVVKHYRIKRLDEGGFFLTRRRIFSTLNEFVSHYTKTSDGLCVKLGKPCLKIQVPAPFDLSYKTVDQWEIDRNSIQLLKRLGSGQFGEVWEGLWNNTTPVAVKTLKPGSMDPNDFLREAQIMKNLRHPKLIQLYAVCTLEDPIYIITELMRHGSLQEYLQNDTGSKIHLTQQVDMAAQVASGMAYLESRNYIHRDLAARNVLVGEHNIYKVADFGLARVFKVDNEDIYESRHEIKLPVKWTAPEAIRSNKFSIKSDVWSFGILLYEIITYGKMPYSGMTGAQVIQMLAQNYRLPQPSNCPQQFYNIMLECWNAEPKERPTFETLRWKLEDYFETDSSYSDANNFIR
Chain of Ephrin type-A receptor 8 (Homo sapiens) (P29322 whole entry, the tested form may be a part): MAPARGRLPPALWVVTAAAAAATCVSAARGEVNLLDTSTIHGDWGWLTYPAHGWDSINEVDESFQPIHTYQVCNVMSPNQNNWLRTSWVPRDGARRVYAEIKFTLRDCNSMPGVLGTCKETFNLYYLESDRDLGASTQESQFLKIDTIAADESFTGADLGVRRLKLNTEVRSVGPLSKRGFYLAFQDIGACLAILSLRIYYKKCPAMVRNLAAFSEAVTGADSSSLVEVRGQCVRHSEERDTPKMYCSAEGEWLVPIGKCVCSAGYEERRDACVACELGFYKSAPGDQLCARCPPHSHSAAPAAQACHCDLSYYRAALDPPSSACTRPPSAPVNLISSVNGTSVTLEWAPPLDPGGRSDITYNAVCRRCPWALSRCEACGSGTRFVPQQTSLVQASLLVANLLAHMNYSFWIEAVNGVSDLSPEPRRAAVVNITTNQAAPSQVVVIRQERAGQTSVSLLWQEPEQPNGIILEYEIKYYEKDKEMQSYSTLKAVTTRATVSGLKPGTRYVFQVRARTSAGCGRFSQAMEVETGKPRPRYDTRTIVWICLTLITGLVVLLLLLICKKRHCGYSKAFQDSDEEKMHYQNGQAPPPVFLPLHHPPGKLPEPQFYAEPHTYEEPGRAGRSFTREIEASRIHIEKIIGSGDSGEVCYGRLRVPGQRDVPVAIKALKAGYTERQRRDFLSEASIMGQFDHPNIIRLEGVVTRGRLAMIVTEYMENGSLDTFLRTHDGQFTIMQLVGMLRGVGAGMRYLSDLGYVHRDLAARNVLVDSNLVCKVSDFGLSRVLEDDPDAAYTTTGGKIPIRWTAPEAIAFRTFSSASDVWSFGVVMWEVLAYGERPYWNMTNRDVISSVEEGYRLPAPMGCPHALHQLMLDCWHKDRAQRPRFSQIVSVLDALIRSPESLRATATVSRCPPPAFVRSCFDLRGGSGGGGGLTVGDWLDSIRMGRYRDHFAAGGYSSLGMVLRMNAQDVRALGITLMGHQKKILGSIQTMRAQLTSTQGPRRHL

**Q.** How did the Activity [1] turn out when Cc1ccc(NC(=O)c2ccc(CN(CCN(C)C)C(=O)c3cccnc3)cc2)cc1Nc1nccc(-c2cccnc2)n1 was run?
**A.** The Activity was 100%.

**Q.** What about the Activity [2] of the same compound?
**A.** The Activity was 95%.

**Q.** And the Activity [3]?
**A.** The Activity was 85%.

**Q.** What about the Activity [4] of the same compound?
**A.** Its Activity is 85%.

**Q.** What about the Activity [5] of the same compound?
**A.** The Activity was 96%.

**Q.** What about the Activity [6] of the same compound?
**A.** The Activity was 89%.

**Q.** What about the Activity [7] of the same compound?
**A.** The Activity was 80%.

**Q.** And the Activity [8]?
**A.** The Activity was 100%.

**Q.** What about the Activity [9] of the same compound?
**A.** The Activity was 59%.

**Q.** What about the Activity [10] of the same compound?
**A.** The Activity was 87%.

**Q.** And the Activity [11]?
**A.** The Activity was 86%.

**Q.** What about the Activity [12] of the same compound?
**A.** Its Activity is 93%.

**Q.** What about the Activity [13] of the same compound?
**A.** The Activity was 99%.

**Q.** What about the Activity [14] of the same compound?
**A.** The Activity was 98%.

**Q.** What about the Activity [15] of the same compound?
**A.** The Activity was 82%.

**Q.** And the Activity [16]?
**A.** The Activity was 89%.

**Q.** And the Activity [17]?
**A.** The Activity was 87%.

**Q.** And the Activity [18]?
**A.** The Activity was 99%.

**Q.** And the Activity [19]?
**A.** Its Activity is 100%.

**Q.** What about the Activity [20] of the same compound?
**A.** Its Activity is 100%.

**Q.** And the Activity [21]?
**A.** The Activity was 85%.

— ChEMBL document CHEMBL4229344 (Eur J Med Chem, 2018)
